Screening data from PubChem.
An excerpt weighted towards active compounds, which were near 9.2% of everything screened.
PTEN del growth: PTEN-deleted cell growth suppression; HCT116 PTEN-null viability, CellTiter-Glo, 60 h; active compounds read low; viability, % at 10 µM; 140,000 tested, 1.2% active;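 active = viability at or below a set limit, 4 SD under the median of all tested compounds, cut at about 3.7% in these data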;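 note: PTEN knockout HCT116 line with beta catenin targeted HCT116 as companion control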
Lmaj promast: reduces viability of Leishmania major promastigotes | resazurin fluorescence viability | 200,000 tested, 9% active | AID 1063 | inhibition, % at 10 µM; in the data active = inhibition above about 50%;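 note: promastigotes grown with compound for 44 hours at 28 °C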
Autophagy HCS: alters autophagy in cells. 190,000 tested, 0.98% active. AID 463193. MEF GFP-LC3 puncta imaging; test concentration mostly 10 µM. calls only at 10 µM (by protocol);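 active = percentage of spot-positive cells more than 3 SD above its plate mean, without a fluorescence outlier flag or 80% toxicity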
bCat KO growth: beta-catenin-lacking colon tumor cell growth suppression | HCT116 beta-catenin knockout viability, CellTiter-Glo, 60 h; active compounds read low | 140,000 tested, 1.5% active | viability, % at 10 µM;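 active = viability at or under a set limit, the compound median less 4 SD, cut at about 6% in these data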
Dynein cargo inh: dynein cargo transport inhibition | 3617.4 mouse cells, GR-EGFP nuclear translocation imaging; test concentration mostly 20 µM; stimulated with dexamethasone, 1 µM; active compounds read low | z-score, hits read low | 220,000 tested, 0.47% active | AID 1381;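 active = plate z-score of nuclear minus cytoplasmic receptor signal below a set negative limit, without overly bright fluorescence or cell loss, cut at about -3.5 in these data, passing the limit was not always enough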;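 note: z-score of nuclear minus cytoplasmic ring GR-EGFP intensity difference per well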
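Schedule: 48 h induction, then 1 h compound, then 30 min agonist, 37 °C. Buffer or medium: tetracycline-free induction medium containing charcoal-stripped FBS. Reagent: 1.0 µM final dexamethasone stimulus. Evaluation: nuclear versus cytoplasmic GR-EGFP signal, averaged per well. Signal: high-content fluorescence imaging after fixation.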
Hits are given with their value; - = inactive; . = no result given; + = active, no number.

SMILES	PTEN del growth	Lmaj promast	Autophagy HCS	bCat KO growth	Dynein cargo inh
O=C(CCNc1ccc(F)cc1)c1cccc([N+](=O)[O-])c1	-	97	-	-	-
Cc1ccc2[nH]c(C)c(CCNC(=O)c3cc4cc([N+](=O)[O-])ccc4oc3=O)c2c1	-	-	-	-	-
COCCCN1C(=O)CC(C(=O)OC)=C1C	.	-	-	.	-
CCCC(C(=O)NCc1ccco1)N(C(=O)CNS(=O)(=O)c1ccc(Cl)cc1)C1CCCC1 (stereo not drawn)	-	67	-	-	-
CCN(CC)S(=O)(=O)c1ccc(OC)c(NC(=O)CSc2cc(C)ccc2C)c1	-	73	-	-	-
OCCNc1nc(N2CCN(Cc3ccccc3)CC2)nc2ccccc12	-	-	-	-	-
CCC(=O)c1ccc(N2CCN(C(=O)c3ccccc3)CC2)c(F)c1	.	-	-	.	-
Cc1cc(NS(=O)(=O)c2ccc(NC(=O)c3cc(-c4ccccc4Cl)nc4ccccc34)cc2)no1	-	59.6	-	-	-
Cn1cc(Br)c(C(=O)NNC(=O)c2ccc(Cl)cc2)n1	-	52.1	-	-	-
COc1ccc(S(=O)(=O)c2ccc(OC)c(OC)c2)cc1OC	-	-	-	-	-
Cc1ccccc1CC1(CO)CCCN(Cc2nc(-c3cccs3)oc2C)C1 (stereo not drawn)	.	54.8	-	.	-
Cc1c(NC(=O)C(C)OC(=O)CCC2CCCC2)c(=O)n(-c2ccccc2)n1C (stereo not drawn)	.	-	-	.	-
CC(C)N1CCc2c(sc(NC(=O)c3cc(-c4cccs4)nc4ccccc34)c2C(N)=O)C1	-	91.5	-	-	-
Cc1ccc(-n2c3nc(=O)[nH]c(=O)c-3cc3cc([N+](=O)[O-])ccc32)cc1C	-	94	-	-	-
O=[N+]([O-])c1ccc(/C=N/n2c(CO)nc3ccccc32)s1	-	100.5	-	-	-
O=C(c1cccs1)N1CCC(N2CCN(c3ccccc3)CC2)CC1	-	86.0	-	-	-
O=C(NCCc1ccccc1)N1CCCC(CNS(=O)(=O)Cc2ccccc2)C1 (stereo not drawn)	.	-	-	.	-
CCOc1ccc(CN(C(=O)c2cc3ccccc3oc2=O)C2CCS(=O)(=O)C2)cc1 (stereo not drawn)	.	.	.	.	-
CCc1ccc2c(c1)C1(NN=C(c3cccc4ccccc34)S1)C(=O)N2 (stereo not drawn)	-	98.9	+	-	-
NC(=O)N\N=C/C=C/C=C/c1ccc(F)cc1	.	.	.	.	-
CCCCC(CC)CN1C(=O)/C(=C/c2ccncc2)SC1=S (stereo not drawn)	-	96.5	-	-	-
CCOc1cccc2sc(Nc3nc4ccc(NC(C)=O)cc4s3)nc12	-	80	-	-	-
COc1ccccc1C(=O)N1CCN(C2CCN(Cc3ccccc3)CC2)CC1	-	91.2	-	-	-
CC/C(=N\NC(=O)c1ccc(-c2ccccc2)cc1)C12CC3CC(CC(C3)C1)C2	-	64.8	-	-	-
Cc1csc(NC(=O)c2cc3c(s2)CCCCC3)n1	-	-	-	-	-
SMILES	PTEN del growth	Lmaj promast	Autophagy HCS	bCat KO growth	Dynein cargo inh
O=C(COc1ncnc2ccccc12)NCC1CCCO1 (stereo not drawn)	.	-	+	.	-
CCOC(=O)N1CCN(CC(O)COc2ccccc2C(C)CC)CC1 (stereo not drawn)	-	91.3	-	-	-
CCOc1ccccc1CN(Cc1ccco1)S(=O)(=O)c1ccc(-n2cnnn2)c(OC)c1	-	69	-	-	-
NC(=O)c1ccccc1N/C=C/C(=O)c1ccc(Cl)cc1Cl	-	85.9	-	-	-
CCCCC(=O)NC1(C(F)(F)F)C(=O)Nc2c1c(=O)n(C)c(=O)n2C (stereo not drawn)	-	-	-	-	-
Cc1ccc(S(=O)(=O)c2c(C)nn(C(C)(C)C)c2OC(=O)C2CCCC2)cc1	-	-	-	-	-
COc1ccccc1NCc1ccc([N+](=O)[O-])s1	-	60	-	-	-
O=C1c2ccccc2C(=O)N1CCCCN(C(=O)c1ccco1)c1ccc(Cl)cc1	-	-	-	-	-
C=C(C)c1cccc(C(C)(C)NC(=O)NCc2ccc(OC)c(OC)c2)c1	-	-	-	-	-
CN(Cc1ccncn1)C(=O)CC1C(=O)NCCN1Cc1cccc(Oc2ccccc2)c1 (stereo not drawn)	.	95	-	.	-
Cc1nnc2n(Cc3ccccc3)c(=O)c3c4c(sc3n12)COC(C(C)C)C4 (stereo not drawn)	-	55	-	-	-
Cc1cccc(N2CCN(CC(O)COc3ccccc3Cl)CC2)c1 (stereo not drawn)	.	.	.	.	-
COCCNC(=O)CN(C)S(=O)(=O)c1ccc2c(c1)OCCO2	-	-	-	-	-
COc1ccc(S(=O)(=O)N2CCOCC2)cc1NC(=O)Cn1nnc2ccccc2c1=O	.	-	-	.	-
CCCN(CCC)CC(O)COc1ccc([N+](=O)[O-])cc1 (stereo not drawn)	-	-	-	-	-
COc1cccc(CNC(=O)c2cccc(Br)c2)c1	-	54.0	-	-	-
O=c1[nH]c(N/N=C\c2ccc3c(c2)OCO3)nc2ccccc12	.	51	-	.	-
COc1ccc(-c2cc(C(F)(F)F)nc(N3CCCCC3)n2)cc1OC	-	-	-	-	-
CCN1C(=O)/C(=C\c2ccncc2)SC1=S	.	.	.	.	-
O=C(Nc1nc2ccccc2s1)c1ccccc1	.	-	-	.	-
Cn1c(-c2ccc(F)cc2)cnc1NCc1ccccc1	-	-	-	-	-
O=C(c1ccc(Cl)cc1)C(Cn1cncn1)C(Sc1ccccc1)c1ccccc1 (stereo not drawn)	-	91.8	-	5.6	-
O=C(c1ccc(Br)o1)N1CCN(c2ccccc2F)CC1	-	-	+	-	-
CCc1cc2c(=O)[nH]c(N3CCCC3)nc2s1	-	-	-	-	-
O=C(OCC(=O)c1c[nH]c2ccccc12)c1ccc([N+](=O)[O-])s1	.	100	-	.	-
SMILES	PTEN del growth	Lmaj promast	Autophagy HCS	bCat KO growth	Dynein cargo inh
COc1ccc(CNCc2cccc(Cl)c2)cc1	-	66	-	-	-
O=c1[nH]c2c(c(=O)[nH]1)CCC2	.	-	-	.	-
O=C(Nc1ccc(Cl)cc1)N1CCSC1=NCc1ccccc1	.	.	.	.	-
COc1ccc(C(=O)Oc2ccc(C(=S)N3CCOCC3)cc2)cc1	.	-	+	.	-
CCOC(=O)c1cccc(NC(=O)/C=C/c2ccc3c(c2)OCO3)c1	-	-	-	-	-
Cc1cc(=O)n2[nH]c(-c3ccc(C(C)(C)C)cc3)cc2n1	-	100	-	-	-
COc1cc(Cl)ccc1NC(=O)COc1ccccc1C(=O)NN	.	-	-	.	-
O=C(CN1C(=O)NC2(CCCCC2)C1=O)Nc1cccc(S(=O)(=O)N2CCOCC2)c1	.	.	.	.	-
Cc1[nH]n2c(=O)cc(C(C)(C)C)nc2c1-c1ccccc1	-	99	-	-	-
Cc1cccc2sc(N(CCN(C)C)C(=O)/C=C/c3cccs3)nc12	-	-	-	-	-
COC(=O)/C=c1/s/c(=C(/C#N)C(=O)NCc2ccccc2)n(-c2ccccc2)c1=O	-	-	-	-	-
CCCCCCCCOC(=O)C[N+](C)(C)C/C=C(/C)Cl	-	67	-	-	-
O=C(Oc1ccc(C(=S)N2CCOCC2)cc1)c1ccc(Br)cc1	-	-	-	-	-
O=S(=O)(Cc1ccccc1)NCC1CCCN(Cc2ccc(F)c(F)c2)C1 (stereo not drawn)	.	89.8	-	.	-
C=CCc1ccc(OCCOc2cccc3ccc(C)nc23)c(OC)c1	-	-	-	-	-
Cc1onc(-c2c(F)cccc2Cl)c1C(=O)N1CCc2ccccc21	-	-	-	-	-
c1ccc(-c2c[n+]3c(n2-c2ccccc2)CCC3)cc1	.	.	.	.	-
COc1ccc(N2C(=O)CC2(C#N)c2ccc(OCc3ccccc3)cc2)cc1 (stereo not drawn)	-	68	-	-	-
